Measurements published in ChEMBL document CHEMBL1121797, “Studies on chiral interactions of 1-(2,5-dimethoxy-4-methylphenyl)-2-aminopropane and the corresponding N-hydroxy metabolites with cytochrome P-450” (J Med Chem, 1981).
Values joined by “and” are separate entries in the source; they are usually repeats but may differ in a detail not shown here. Identical values can stand only once.

How the values were obtained:
[1] = biological target: T1, Cytochrome P450 2C19 (Homo sapiens, UniProt P33261); experiment: (§1) Percent inhibition of formation of metabolic intermediate complex between Cytochrome P450 and compound 1a (30 uM) initially, following incubation at compound concentration of 30 uM; format: ADME, Oryctolagus cuniculus; conditions: rabbit, probe compound 1a (30 uM)
T1 sequence (P33261 whole entry): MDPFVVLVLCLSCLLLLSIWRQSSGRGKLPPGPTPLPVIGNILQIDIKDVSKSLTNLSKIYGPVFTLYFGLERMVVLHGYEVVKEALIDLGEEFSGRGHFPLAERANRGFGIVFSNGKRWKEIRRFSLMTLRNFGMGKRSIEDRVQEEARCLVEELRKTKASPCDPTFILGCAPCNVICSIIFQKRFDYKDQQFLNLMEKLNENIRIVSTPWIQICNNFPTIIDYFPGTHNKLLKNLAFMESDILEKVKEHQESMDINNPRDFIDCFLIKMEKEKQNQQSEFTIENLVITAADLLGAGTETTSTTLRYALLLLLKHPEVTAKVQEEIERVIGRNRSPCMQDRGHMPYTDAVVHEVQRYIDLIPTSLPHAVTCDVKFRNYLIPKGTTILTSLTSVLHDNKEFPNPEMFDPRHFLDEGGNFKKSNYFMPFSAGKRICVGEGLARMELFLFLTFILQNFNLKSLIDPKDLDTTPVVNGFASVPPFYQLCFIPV
Outline: (§2)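 Inverse cross-inhibition in NADPH-supplemented rabbit liver microsomes at 37 °C. Preincubation with racemic hydroxylamine at 0–30 μM, monitoring 457-nm complex formation. The amine was then added at 30 μM, or racemic hydroxylamine at 30 μM. Initial rate and plateau extent were taken from ΔA457–500 nm tracings. Percent inhibition is relative to incubation in fresh microsomes.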

[2] = biological target: T1, Cytochrome P450 2C19; experiment: Percent inhibition of formation of metabolic intermediate complex between Cytochrome P450 and compound 1a (30 uM) initially, on pre-incubation with compound concentration of 5 uM; format: ADME, Oryctolagus cuniculus; conditions: rabbit, probe compound 1a (30 uM); outline: as §2
[3] = biological target: T1, Cytochrome P450 2C19; experiment: Extent of complex formation with 5 uM compound; format: ADME, Oryctolagus cuniculus; conditions: rabbit
[4] = Initial rates of formation of metabolic intermediate Cytochrome P-450 at compound concentration of 30 uM; format: ADME
Outline: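 Rabbit liver microsomes at 2 mg protein/mL with 0.1 mM EDTA, 37 °C, substrate 30 μM. Complex formation started with 0.4 mM NADPH and followed by dual-wavelength absorbance, 457 vs 500 nm. Initial rate is the initial slope, ΔA×10^4 per nmol P-450 per min. Extent is the plateau absorbance. Lag is the time from NADPH addition to first 457-nm chromophore. Triplicate or single runs.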

[5] = biological target: T1, Cytochrome P450 2C19; experiment: Percent inhibition of formation of metabolic intermediate complex between Cytochrome P450 and compound 1a (30 uM) on extent, following incubation at compound concentration of 5 uM; format: ADME, Oryctolagus cuniculus; conditions: rabbit, probe compound 1a (30 uM)
Outline: (§3)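 Hepatic microsomes came from male Dutch rabbits, fasted 24 h. They were diluted to 2 mg protein/mL in 50 mM Tris-Cl with 150 mM KCl, 10 mM MgSO4 and 0.1 mM EDTA, with NADPH added, at 37 °C. Microsomes were preincubated with racemic hydroxylamine 2, then 30 µM 1a or 30 µM racemic 2 was added. Complex formation was followed as ΔA457–500 nm, and inhibition of rate and extent (plateau) was calculated.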

[6] = biological target: T1, Cytochrome P450 2C19; experiment: Percent inhibition of formation of metabolic intermediate complex between Cytochrome P450 and compound 1a (30 uM) on extent, on pre-incubation with compound concentration of 30 uM; format: ADME, Oryctolagus cuniculus; conditions: rabbit, probe compound 1a (30 uM); outline: as §3
[7] = biological target: T1, Cytochrome P450 2C19; experiment: Initial rate of complex formation with 5 uM compound; format: ADME, Oryctolagus cuniculus; conditions: rabbit
[8] = biological target: T1, Cytochrome P450 2C19; experiment: Extent of complex formation with 15 uM compound; format: ADME, Oryctolagus cuniculus; conditions: rabbit
[9] = biological target: T1, Cytochrome P450 2C19; experiment: Initial rate of complex formation with20 uM compound; format: ADME, Oryctolagus cuniculus; conditions: rabbit, 20 µM
[10] = biological target: T1, Cytochrome P450 2C19; experiment: Initial rate of complex formation with 20 uM compound; format: ADME, Oryctolagus cuniculus; conditions: rabbit
[11] = biological target: T1, Cytochrome P450 2C19; experiment: (§4) Extent of complex formation with 20 uM compound; format: ADME, Oryctolagus cuniculus; conditions: rabbit
[12] = biological target: T1, Cytochrome P450 2C19; experiment: (§5) Extent of complex formation with 30 uM compound; format: ADME, Oryctolagus cuniculus; conditions: rabbit
[13] = biological target: T1, Cytochrome P450 2C19; experiment: Percent inhibition of formation of metabolic intermediate complex between Cytochrome P450 and compound 1a (30 uM) initially, following incubation at compound concentration of 20 uM; format: ADME, Oryctolagus cuniculus; conditions: rabbit, probe compound 1a (30 uM)
[14] = biological target: T1, Cytochrome P450 2C19; experiment: Percent inhibition of formation of metabolic intermediate complex between Cytochrome P450 and compound 1a (30 uM) on extent, following incubation at compound concentration of 15 uM; format: ADME, Oryctolagus cuniculus; conditions: rabbit, probe compound 1a (30 uM); outline: as §3
[15] = biological target: T1, Cytochrome P450 2C19; experiment: as §5; format: ADME, Oryctolagus cuniculus; conditions: rabbit; remark: listed apart in the source
[16] = biological target: T1, Cytochrome P450 2C19; experiment: as §1; format: ADME, Oryctolagus cuniculus; conditions: rabbit, probe compound 1a (30 uM); outline: as §2; remark: listed apart in the source
[17] = biological target: T1, Cytochrome P450 2C19; experiment: as §4; format: ADME, Oryctolagus cuniculus; conditions: rabbit; remark: listed apart in the source
[18] = biological target: T1, Cytochrome P450 2C19; experiment: Percent inhibition of formation of metabolic intermediate complex between Cytochrome P450 and compound 1a (30 uM) on extent, following incubation at compound concentration of 20 uM; format: ADME, Oryctolagus cuniculus; conditions: rabbit, probe compound 1a (30 uM)
[19] = biological target: T1, Cytochrome P450 2C19; experiment: Percent inhibition of formation of metabolic intermediate complex between Cytochrome P450 and compound 1a (30 uM) on extent, following incubation at compound concentration of 30 uM; format: ADME, Oryctolagus cuniculus; conditions: rabbit
[20] = biological target: T1, Cytochrome P450 2C19; experiment: Percent inhibition of formation of metabolic intermediate complex between Cytochrome P450 and compound 1a (30 uM) initially, on pre-incubation with compound concentration of 15 uM; format: ADME, Oryctolagus cuniculus; conditions: rabbit, probe compound 1a (30 uM); outline: as §2
[21] = biological target: T1, Cytochrome P450 2C19; experiment: as §4; format: ADME, Oryctolagus cuniculus; conditions: rabbit; remark: listed apart in the source
[22] = biological target: T1, Cytochrome P450 2C19; experiment: Initial rate of complex formation with 15 uM compound; format: ADME, Oryctolagus cuniculus; conditions: rabbit

## COc1cc(C[C@@H](C)NO)c(OC)cc1C.COc1cc(C[C@H](C)NO)c(OC)cc1C
[1]
  inhibition at 30 µM: 74%
[2]
  inhibition at 5 µM: 80%
[3]
  Complex_formation: 43 deltaA.10^4nmol-1 and 85 deltaA.10^4nmol-1
[4]
  Rate: 154
[5]
  inhibition at 5 µM: 39%
[6]
  inhibition at 30 µM: 100%
[7]
  Initial_rate: 52 deltaA.10^4nmol-1.min-1
[8]
  Complex_formation: 97 deltaA.10^4nmol-1
[9]
  Initial_rate: 87 deltaA.10^4nmol-1.min-1
[10]
  Initial_rate: 89 deltaA.10^4nmol-1.min-1
[11]
  Complex_formation: 90 deltaA.10^4nmol-1
[12]
  Complex_formation: 139 deltaA.10^4nmol-1 and 135 deltaA.10^4nmol-1
[13]
  inhibition at 20 µM: 29%
[14]
  inhibition at 15 µM: 46%
[15]
  Complex_formation: 30 deltaA.10^4nmol-1
[16]
  inhibition at 30 µM: 72%
[17]
  Complex_formation: 85 deltaA.10^4nmol-1
[18]
  inhibition at 20 µM: 27%
[19]; 30 µM
  Inhibition: 66%
[19]; probe compound 1a (30 uM)
  inhibition at 30 µM: 73%
[20]
  inhibition at 15 µM: 100%
[21]
  Complex_formation: 109 deltaA.10^4nmol-1
[22]
  Initial_rate: 131 deltaA.10^4nmol-1.min-1
